The term CC50 denotes the concentration giving 50% cytotoxicity. The IC50 is the concentration needed to halve the response being measured. One may read the IC90 as the concentration needed for an effect of 90%.

≈ marks a conversion by molar mass, not a printed value.

Series [1] is described as follows: Cytotoxicity against african green monkey Vero cells after 72 hrs by Cell titer Glo assay. To be noted: chlorocebus sabaeus. In kind it is cell-based. Summed up:
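VERO cells exposed to compounds for 72 h, run in parallel with the M. tuberculosis dose-response assay. Viability read by ATP-based luminescence (Cell Titer-Glo). CC50 taken from the dose-response curve by curve fitting.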
For orientation: In ATP-based viability assays light output follows the ATP content of the culture.

In series [2] the test system is Mycobacterium tuberculosis. Kind of series: Antimycobacterial activity against Mycobacterium tuberculosis H37Rv by microplate Alamar blue assay. The class given is functional, organism-based. Summed up: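 M. tuberculosis H37Rv (ATCC 27294) grown in BACTEC 12B medium, broth microdilution read by Alamar Blue (MABA). Ten 2-fold dilutions, typically 100 to 0.19 µg/mL. IC90 = concentration giving 90% fluorescence reduction relative to controls; IC50 at 50%. Both taken from dose-response curve by curve fitting. Run alongside a parallel VERO cytotoxicity assay.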
On the technique in general: Alamar Blue is a resazurin reagent that responds to reducing activity.

Turning to `COc1cc(/C=N/NC(=O)c2cnccn2)ccc1O`, in series [1], the CC50 at 72 h was above 30 µg/mL. Also, in series [2], the IC50 is above 100 µg/mL and the 90% effect concentration (IC90) is above 100 µg/mL.
The compound `Nc1cccc(/C=N/NC(=O)c2cnccn2)c1` had a half-maximal cytotoxic concentration (CC50) at 72 h in series [1] above 30 µg/mL. In series [2], the IC50 is above 100 µg/mL and the IC90 was above 100 µg/mL.
In series [1], `COc1ccc(/C(C)=N/NC(=O)c2cnccn2)cc1` displayed a 50% cytotoxic concentration (CC50) at 72 h above 30 µg/mL. In series [2], this compound gave an IC50 above 100 µg/mL and an IC90 above 100 µg/mL.
`C/C(=N\NC(=O)c1cnccn1)c1ccc(Br)cc1`: the cytotoxic concentration (CC50) at 72 h in series [1] is above 30 µg/mL. For the same compound, in series [2], the IC50 was above 100 µg/mL and the IC90 was above 100 µg/mL.
`Cc1ccc2nc(Cl)c(/C=N/NC(=O)c3cnccn3)cc2c1` came in with a CC50 at 72 h in series [1] above 30 µg/mL. In series [2], the IC50 was above 100 µg/mL and the IC90 was above 100 µg/mL.
As to `COc1ccc2nc(Cl)c(/C=N/NC(=O)c3cnccn3)cc2c1`, half-maximal cytotoxicity in series [1] (CC50 at 72 h) was put at 5.37 µg/mL (≈ 15.7 µM). Also, in series [2], the IC50 is above 100 µg/mL and the IC90 was above 100 µg/mL.
As to `CCNC(=S)NNC(=O)c1cnccn1`, the CC50 at 72 h in series [1] was 29.8 µg/mL (≈ 132 µM). In series [2], this compound registered an IC50 of 11.4 µg/mL (≈ 50.5 µM) and an IC90 of 16.9 µg/mL (≈ 74.9 µM).
For `O=C(N/N=C/c1ccccc1O)c1cnccn1`, in that order: 11.4 µg/mL (≈ 47.2 µM), above 100 µg/mL and above 100 µg/mL.
With `O=C(N/N=C/c1ccc(Cl)cc1)c1cnccn1`, the CC50 at 72 h in series [1] is above 30 µg/mL. In series [2], this compound gave an IC50 above 100 µg/mL and an IC90 above 100 µg/mL.
`COc1ccc(/C=N/NC(=O)c2cnccn2)cc1` had a CC50 at 72 h in series [1] above 30 µg/mL. Moreover, in series [2], the IC50 was above 100 µg/mL and the IC90 is above 100 µg/mL.
With `O=C(N/N=C/c1ccc(O)cc1)c1cnccn1`, in series [1], the CC50 at 72 h was above 30 µg/mL. For the same compound, in series [2], the IC50 is above 100 µg/mL and the 90% effect concentration (IC90) was above 100 µg/mL.
The compound `O=C(N/N=C/c1cccc(O)c1)c1cnccn1` gave a CC50 at 72 h in series [1] above 30 µg/mL. In series [2], this compound registered an IC50 above 100 µg/mL and an IC90 above 100 µg/mL.
Regarding `NNC(=O)c1cnccn1` [PYRAZINE CARBOXYLIC ACID HYDRAZIDE], in series [1], the CC50 at 72 h was above 30 µg/mL. In series [2], this compound registered an IC50 above 100 µg/mL and an IC90 above 100 µg/mL.

The values are drawn from ChEMBL document CHEMBL1208674, “Synthesis and anti-mycobacterial evaluation of some pyrazine-2-carboxylic acid hydrazide derivatives” (Eur J Med Chem, 2010).
